Source: ChEMBL document CHEMBL1240480, “Design, synthesis and biological evaluation of L-dopa amide derivatives as potential prodrugs for the treatment of Parkinson's disease” (Eur J Med Chem, 2010)

Legend:
[1] = test system: Rattus norvegicus; test: Antiparkinsonian activity in 6-hydroxydopamine lesioned Wistar rat assessed as number of rotation per 10 mins at 16.53 mg/kg, ip; format: functional; details: route intraperitoneal
Procedure, shortened: (§1)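 Rotometer assay in unilaterally 6-OHDA-lesioned male Wistar rats (apomorphine-confirmed, >6 turns/min). Benserazide 10 mg/kg was given, followed by compound at 63.4 µmol/kg ip or po in saline (n=4–8 per treatment). Rotations were recorded per 10 min for 240 min. Peak (maximum) rotations per 10 min were taken and expressed relative to L-dopa.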

[2] = test system: Rattus norvegicus; test: Antiparkinsonian activity in 6-hydroxydopamine lesioned Wistar rat assessed as number of rotation per 10 mins at 16.53 mg/kg, po; format: functional; procedure, shortened: as §1
[3] = test system: Rattus norvegicus; test: Antiparkinsonian activity in 6-hydroxydopamine lesioned Wistar rat assessed as area under curve measured as number of rotation per 10 mins at 16.53 mg/kg, po; format: functional
Procedure, shortened: (§2)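 Male Wistar rats were given desipramine (25 mg/kg ip) and then a unilateral 6-OHDA injection (8 µg free base) into the left medial forebrain bundle. Lesions were confirmed ≥2 weeks later by apomorphine (0.5 mg/kg sc), accepting rats with >6 turns/min. Rats (n=4–8) received benserazide 10 mg/kg and 30 min basal recording, then drug at 63.4 µmol/kg ip or po in saline. Contraversive rotations were counted per 10 min over 240 min. AUC was calculated and expressed as % of the L-dopa effect.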

[4] = test system: Rattus norvegicus; test: Antiparkinsonian activity in 6-hydroxydopamine lesioned Wistar rat assessed as area under curve measured as number of rotation per 10 mins at 16.53 mg/kg, ip; format: functional; details: route intraperitoneal; procedure, shortened: as §2
[5] = test system: Rattus norvegicus; test: Antiparkinsonian activity in 6-hydroxydopamine lesioned Wistar rat assessed as duration of rotation per 10 mins at 16.53 mg/kg, po; format: functional
Procedure, shortened: (§3)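 The 6-OHDA-lesioned male Wistar rats were apomorphine-screened (>6 turns/min) and given benserazide 10 mg/kg, then a saline-vehicle dose of 63.4 µmol/kg ip or po (n=4–8). Rotations were counted per 10 min for 4 h. Duration of activity was the time turning >10 turns per 10 min, expressed as % of the L-dopa effect.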

[6] = test system: Rattus norvegicus; test: Antiparkinsonian activity in 6-hydroxydopamine lesioned Wistar rat assessed as duration of rotation per 10 mins at 16.53 mg/kg, ip; format: functional; details: route intraperitoneal; procedure, shortened: as §3
[7] = test system: Rattus norvegicus; test: Antiparkinsonian activity in 6-hydroxydopamine lesioned Wistar rat assessed as number of rotation per 10 mins at 21.35 mg/kg, ip; format: functional; details: route intraperitoneal
[8] = test system: Rattus norvegicus; test: Antiparkinsonian activity in 6-hydroxydopamine lesioned Wistar rat assessed as number of rotation per 10 mins at 21.35 mg/kg, po; format: functional
[9] = test system: Rattus norvegicus; test: Antiparkinsonian activity in 6-hydroxydopamine lesioned Wistar rat assessed as area under curve measured as number of rotation per 10 mins at 21.35 mg/kg, po; format: functional; procedure, shortened: as §2
[10] = test system: Rattus norvegicus; test: Antiparkinsonian activity in 6-hydroxydopamine lesioned Wistar rat assessed as area under curve measured as number of rotation per 10 mins at 21.35 mg/kg, ip; format: functional; details: route intraperitoneal; procedure, shortened: as §2
[11] = test system: Rattus norvegicus; test: Antiparkinsonian activity in 6-hydroxydopamine lesioned Wistar rat assessed as duration of rotation per 10 mins at 21.35 mg/kg, po; format: functional; procedure, shortened: as §3
[12] = test system: Rattus norvegicus; test: Antiparkinsonian activity in 6-hydroxydopamine lesioned Wistar rat assessed as duration of rotation per 10 mins at 21.35 mg/kg, ip; format: functional; details: route intraperitoneal; procedure, shortened: as §3
[13] = test system: Rattus norvegicus; test: Antiparkinsonian activity in 6-hydroxydopamine lesioned Wistar rat assessed as number of rotation per 10 mins at 23.89 mg/kg, po; format: functional
[14] = test system: Rattus norvegicus; test: Antiparkinsonian activity in 6-hydroxydopamine lesioned Wistar rat assessed as area under curve measured as number of rotation per 10 mins at 23.89 mg/kg, po; format: functional; procedure, shortened: as §2
[15] = test system: Rattus norvegicus; test: Antiparkinsonian activity in 6-hydroxydopamine lesioned Wistar rat assessed as duration of rotation per 10 mins at 23.89 mg/kg, po; format: functional; procedure, shortened: as §3
[16] = test system: Rattus norvegicus; test: Cmax in Wistar rat at 23.9 mg/kg, po assessed as L-dopa level; format: ADME, organism-based; design: dose 23.9 mg/kg, route oral; details: in vivo
Procedure, shortened: (§4)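 Naïve male Wistar rats (250–500 g), fasted overnight, dosed orally in 0.9% saline with benserazide (10 mg/kg) at dose equivalent to 12.5 mg/kg L-dopa. Heparinised tail-vein blood at various times; plasma extracted with 20% TFA in 10 mM metabisulphite with warfarin internal standard; L-dopa quantified by LC-MS/MS (positive ESI) against plasma standard curve 0.39–50 µM.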

[17] = test system: Rattus norvegicus; test: AUC (0 to 4 hrs) in Wistar rat at 23.9 mg/kg, po assessed as L-dopa level; format: ADME, organism-based, Plasma; design: time < 4 hr, dose 23.9 mg/kg, route oral; details: in vivo
Procedure, shortened: (§5)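 Naïve male Wistar rats (250–500 g), fasted overnight, dosed with compound in 0.9% saline together with benserazide (10 mg/kg), at a dose molar-equivalent to 12.5 mg/kg L-dopa. Heparinised tail-vein blood was sampled at intervals and the plasma stored at −80 °C. L-dopa was extracted with 20% TFA/10 mM metabisulphite plus warfarin internal standard and quantified by LC-MS/MS (positive ESI) against plasma standard curves.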

[18] = test system: Rattus norvegicus; test: Antiparkinsonian activity in 6-hydroxydopamine lesioned Wistar rat assessed as duration of rotation per 10 mins at 15.64 mg/kg, po; format: functional; procedure, shortened: as §3
[19] = test system: Rattus norvegicus; test: Antiparkinsonian activity in 6-hydroxydopamine lesioned Wistar rat assessed as number of rotation per 10 mins at 15.64 mg/kg, ip; format: functional; details: route intraperitoneal; procedure, shortened: as §1
[20] = test system: Rattus norvegicus; test: Antiparkinsonian activity in 6-hydroxydopamine lesioned Wistar rat assessed as number of rotation per 10 mins at 15.64 mg/kg, po; format: functional; procedure, shortened: as §1
[21] = test system: Rattus norvegicus; test: Antiparkinsonian activity in 6-hydroxydopamine lesioned Wistar rat assessed as area under curve measured as number of rotation per 10 mins at 15.64 mg/kg, po; format: functional; procedure, shortened: as §2
[22] = test system: Rattus norvegicus; test: Antiparkinsonian activity in 6-hydroxydopamine lesioned Wistar rat assessed as area under curve measured as number of rotation per 10 mins at 15.64 mg/kg, ip; format: functional; details: route intraperitoneal; procedure, shortened: as §2
[23] = test system: Rattus norvegicus; test: Antiparkinsonian activity in 6-hydroxydopamine lesioned Wistar rat assessed as duration of rotation per 10 mins at 15.64 mg/kg, ip; format: functional; details: route intraperitoneal; procedure, shortened: as §3
[24] = test system: Rattus norvegicus; test: Antiparkinsonian activity in 6-hydroxydopamine lesioned Wistar rat assessed as number of rotation per 10 mins at 22.75 mg/kg, po; format: functional
[25] = test system: Rattus norvegicus; test: Antiparkinsonian activity in 6-hydroxydopamine lesioned Wistar rat assessed as area under curve measured as number of rotation per 10 mins at 22.75 mg/kg, po; format: functional; procedure, shortened: as §2
[26] = test system: Rattus norvegicus; test: Antiparkinsonian activity in 6-hydroxydopamine lesioned Wistar rat assessed as duration of rotation per 10 mins at 22.75 mg/kg, po; format: functional; procedure, shortened: as §3
[27] = test system: Rattus norvegicus; test: Antiparkinsonian activity in 6-hydroxydopamine lesioned Wistar rat assessed as duration of rotation per 10 mins at 14.74 mg/kg, ip; format: functional; details: route intraperitoneal; procedure, shortened: as §3
[28] = test system: Rattus norvegicus; test: Antiparkinsonian activity in 6-hydroxydopamine lesioned Wistar rat assessed as duration of rotation per 10 mins at 14.74 mg/kg, po; format: functional; procedure, shortened: as §3
[29] = test system: Rattus norvegicus; test: Antiparkinsonian activity in 6-hydroxydopamine lesioned Wistar rat assessed as number of rotation per 10 mins at 14.74 mg/kg, ip; format: functional; details: route intraperitoneal; procedure, shortened: as §1
[30] = test system: Rattus norvegicus; test: Antiparkinsonian activity in 6-hydroxydopamine lesioned Wistar rat assessed as number of rotation per 10 mins at 14.74 mg/kg, po; format: functional; procedure, shortened: as §1
[31] = test system: Rattus norvegicus; test: Antiparkinsonian activity in 6-hydroxydopamine lesioned Wistar rat assessed as area under curve measured as number of rotation per 10 mins at 14.74 mg/kg, po; format: functional; procedure, shortened: as §2
[32] = test system: Rattus norvegicus; test: Antiparkinsonian activity in 6-hydroxydopamine lesioned Wistar rat assessed as area under curve measured as number of rotation per 10 mins at 14.74 mg/kg, ip; format: functional; details: route intraperitoneal; procedure, shortened: as §2
[33] = test system: Rattus norvegicus; test: Cmax in Wistar rat at 14.8 mg/kg, po assessed as L-dopa level; format: ADME, organism-based; design: dose 14.8 mg/kg, route oral; details: in vivo; procedure, shortened: as §4
[34] = test system: Rattus norvegicus; test: Apparent half life in Wistar rat at 14.8 mg/kg, po assessed as L-dopa level; format: ADME, organism-based; design: dose 14.8 mg/kg, route oral; details: in vivo; procedure, shortened: as §4
[35] = test system: Rattus norvegicus; test: AUC (0 to 4 hrs) in Wistar rat at 14.8 mg/kg, po assessed as L-dopa level; format: ADME, organism-based, Plasma; design: time < 4 hr, dose 14.8 mg/kg, route oral; details: in vivo; procedure, shortened: as §5
[36] = test system: Rattus norvegicus; test: Antiparkinsonian activity in 6-hydroxydopamine lesioned Wistar rat assessed as duration of rotation per 10 mins at 12.5 mg/kg, ip; format: functional; details: route intraperitoneal; procedure, shortened: as §3
[37] = test system: Rattus norvegicus; test: Antiparkinsonian activity in 6-hydroxydopamine lesioned Wistar rat assessed as duration of rotation per 10 mins at 12.5 mg/kg, po; format: functional; procedure, shortened: as §3
[38] = test system: Rattus norvegicus; test: Antiparkinsonian activity in 6-hydroxydopamine lesioned Wistar rat assessed as number of rotation per 10 mins at 12.5 mg/kg, ip; format: functional; details: route intraperitoneal; procedure, shortened: as §1
[39] = test system: Rattus norvegicus; test: Antiparkinsonian activity in 6-hydroxydopamine lesioned Wistar rat assessed as number of rotation per 10 mins at 12.5 mg/kg, po; format: functional; procedure, shortened: as §1
[40] = test system: Rattus norvegicus; test: Antiparkinsonian activity in 6-hydroxydopamine lesioned Wistar rat assessed as area under curve measured as number of rotation per 10 mins at 12.5 mg/kg, po; format: functional; procedure, shortened: as §2
[41] = test system: Rattus norvegicus; test: Antiparkinsonian activity in 6-hydroxydopamine lesioned Wistar rat assessed as area under curve measured as number of rotation per 10 mins at 12.5 mg/kg, ip; format: functional; details: route intraperitoneal; procedure, shortened: as §2

SMILES: CCNC(=O)[C@@H](N)Cc1ccc(O)c(O)c1.Cl
- Activity [1]: 40
- Activity [2]: 39
- Activity [3]: 324
- Activity [4]: 117
- Time [5]: 39 min
- Time [6]: 18 min

SMILES: Cl.N[C@@H](Cc1ccc(O)c(O)c1)C(=O)NCCc1ccccc1
- Activity [7]: 124
- Activity [8]: 17
- Activity [9]: 94
- Activity [10]: 825
- Time [11]: 30 min
- Time [12]: 124 min

SMILES: CCOC(=O)Oc1ccc(C[C@H](N)C(N)=O)cc1OC(=O)OCC.Cl
- Activity [13]: 90
- Activity [14]: 579
- Time [15]: 153 min
- Cmax [16]: 690 ng/mL
- AUC [17]: 95 µg·min/mL

SMILES: CNC(=O)[C@@H](N)Cc1ccc(O)c(O)c1.Cl
- Time [18]: 10 min
- Activity [19]: 2
- Activity [20]: 5
- Activity [21]: 29
- Activity [22]: 16
- Time [23]: 0 min

SMILES: CC(=O)Oc1ccc(C[C@H](N)C(=O)NC(C)C)cc1OC(C)=O.Cl
- Activity [24]: 2
- Activity [25]: 26
- Time [26]: 0 min

SMILES: Cl.NC(=O)[C@@H](N)Cc1ccc(O)c(O)c1
- Time [27]: 155 min
- Time [28]: 103 min
- Activity [29]: 144
- Activity [30]: 105
- Activity [31]: 612
- Activity [32]: 1186
- Cmax [33]: 2203 ng/mL
- t1/2 [34]: 52 min
- AUC [35]: 256 µg·min/mL

SMILES: N[C@@H](Cc1ccc(O)c(O)c1)C(=O)O [LEVODOPA]
- Time [36]: 160 min
- Time [37]: 119 min
- Activity [38]: 104
- Activity [39]: 71
- Activity [40]: 522
- Activity [41]: 1021
